High-throughput results (PubChem)
T cruzi growth-1 – blocks T. cruzi growth in NIH3T3 culture | T. cruzi beta-gal in NIH3T3, GalScreen luminescence, 90 h | actives 5.9% (n = 77,000) | inhibition, % at 8.34 µM;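 active = mean inhibition above about 93%, with at least 55% of replicates each passing it, limit read from the data, passing the limit was not always enough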
KDM4C inh – KDM4C (human) demethylase inhibition; Q9H3R0; AID 720574; GST-KDM4C 2-372, H3K9me3 peptide, LANCE TR-FRET; inhibition, % at 12.5 µM; actives 0.15% (n = 96,000);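 active = mean replicate inhibition above about 25%, with at least 55% of replicates also reaching it, limit read from the data, passing the limit was not always enough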
Target sequence (Q9H3R0 2-372 limits assumed): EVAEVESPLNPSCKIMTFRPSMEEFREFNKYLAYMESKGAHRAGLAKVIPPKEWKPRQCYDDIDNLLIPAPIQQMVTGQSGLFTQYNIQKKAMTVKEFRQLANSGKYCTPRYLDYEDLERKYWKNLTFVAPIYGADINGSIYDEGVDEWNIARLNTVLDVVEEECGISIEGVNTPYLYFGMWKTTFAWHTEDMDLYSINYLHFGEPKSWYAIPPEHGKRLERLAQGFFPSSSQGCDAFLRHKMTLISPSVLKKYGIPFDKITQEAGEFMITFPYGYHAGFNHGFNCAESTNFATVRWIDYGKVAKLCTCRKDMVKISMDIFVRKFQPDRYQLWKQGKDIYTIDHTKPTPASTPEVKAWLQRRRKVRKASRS
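reagent = H3K9me3 peptide substrate, Fe(II), 2-oxoglutarate | system = GST-tagged GASC-1 (JMJD2C) catalytic fragment, aa 2-372 | amount = enzyme final amount 10 nM | read-out = Fall in 671/618 emission ratio as inhibition | medium = HEPES buffer, pH 7.5, plus ascorbate | schedule = 30 min reaction, 60 min detection, RT | measured by = LANCE TR-FRET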
IDH1 R132H inh – inhibitors of human IDH1 R132H | O75874 | IDH1 R132H reductase, diaphorase/resazurin fluorescence, 60 min | inhibition, % at 10 µM | actives 0.18% (n = 70,000) | AID 624101; in the data active = inhibition above about 34%;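 also: 0% = DMSO and 100% = no enzyme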
T cruzi growth-2 – blocks T. cruzi growth in NIH3T3 host cells; inhibition, % at 8.35 µM; T. cruzi beta-gal in NIH3T3, GalScreen luminescence, 90 h; shares compounds with T cruzi growth-1; actives 72% (n = 5,600);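 active = mean replicate inhibition above about 95% and at least 55% of replicates individually reaching it, limit read from the data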
T cruzi growth-3 – blocks T. cruzi growth in NIH3T3 host cells; inhibition, % at 2.09 µM; T. cruzi beta-gal in NIH3T3, GalScreen luminescence, 90 h; actives 21% (n = 5,600); shares compounds with T cruzi growth-1; AID 651740;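 active = mean inhibition above about 95%, with at least 55% of replicates also reaching it, limit read from the data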;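 also: plate controls were neutral control median for no effect and positive control median for full effect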
3T3 cytotox – NIH/3T3 (mouse) viability loss. shares compounds with T cruzi growth-1. NIH/3T3 viability, CellTiter-Glo ATP luminescence, 90 h. cytotoxicity (signal decrease), % at 8.35 µM. actives 14% (n = 5,600). AID 651742;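 active = mean signal decrease across replicates above about 35% based on untreated-well scatter, with enough replicates individually passing, limit read from the data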;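 also: 0% = median of neutral control wells and 100% = median of positive control wells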
3T3 cytotox 2 – NIH/3T3 (mouse) viability loss. NIH/3T3 viability, CellTiter-Glo ATP luminescence, 90 h. shares compounds with T cruzi growth-1. inhibition, % at 24.9 µM. actives 56% (n = 5,600). AID 651744;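 active = mean loss of cell viability signal at or above a set limit, and enough replicates individually reaching it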;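 also: 0% = median of neutral control wells and 100% = median of positive control wells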
Numbers without * were called inactive. This excerpt belongs to a sample that is enriched for hits.

For C[C@@H]1CN([C@@H](C)CO)C(=O)Cc2cc(NC(=O)Cc3ccccc3)ccc2O[C@@H]1CN(C)Cc1ccc(C(=O)Nc2ccccc2N)cc1 the results were T cruzi growth-1 102*, KDM4C inh -1, T cruzi growth-2 106*, T cruzi growth-3 80, 3T3 cytotox 31 and 3T3 cytotox 2 39*.
`C[C@H]1CN([C@@H](C)CO)C(=O)c2cc(C#Cc3ccccc3)cnc2O[C@@H]1CN(C)CC1CCOCC1` gave T cruzi growth-1 14, KDM4C inh 1 and IDH1 R132H inh -1.
C[C@@H]1CN([C@@H](C)CO)S(=O)(=O)c2ccc(C3=CCCC3)cc2O[C@H]1CN(C)Cc1ccncc1 was read as T cruzi growth-1 114*, KDM4C inh 5, T cruzi growth-2 97*, T cruzi growth-3 102*, 3T3 cytotox 50* and 3T3 cytotox 2 102*.
`C[C@H](CO)N1C[C@H](C)[C@@H](CN(C)S(C)(=O)=O)Oc2ncc(C3=CCCC3)cc2C1=O` gave KDM4C inh 0 and IDH1 R132H inh 0.
`C[C@H]1CN([C@@H](C)CO)C(=O)Cc2cc(NC(=O)Nc3ccc4c(c3)OCO4)ccc2O[C@@H]1CN(C)S(C)(=O)=O` gave KDM4C inh 1.
`COC(=O)c1ccc(NC(=O)CSc2nnc(-c3cccs3)n2-c2ccc(OC)cc2)cc1` gave IDH1 R132H inh 1.
For C[C@H](CO)N1C[C@H](C)[C@H](CN(C)C(=O)Cc2ccccc2)OCCCC[C@H](C)Oc2ccc(N(C)C)cc2C1=O the results were T cruzi growth-1 104*, KDM4C inh 2, IDH1 R132H inh -1, T cruzi growth-2 inconclusive, T cruzi growth-3 25, 3T3 cytotox -10 and 3T3 cytotox 2 -23.
Screening Cc1ccc(S(=O)(=O)N(C)C[C@H]2Oc3c(NC(=O)c4nc5ccccc5s4)cccc3C(=O)N([C@@H](C)CO)C[C@H]2C)cc1 returned T cruzi growth-1 96, KDM4C inh 1 and IDH1 R132H inh 1.
C[C@@H](NC(=O)[C@H]1N[C@H]2c3ccc(C4=CCCCC4)c(=O)n3C[C@H]2[C@@H]1CO)c1ccccc1 was read as T cruzi growth-1 -4 and KDM4C inh 1.
O=C(Nc1ccc(F)cc1)N[C@H]1CC[C@H](CCn2cc(-c3ccc(F)cc3)nn2)O[C@H]1CO was read as T cruzi growth-1 9, KDM4C inh 3 and IDH1 R132H inh 0.
Cc1noc(C)c1NC(=O)N(C)C[C@H]1Oc2c(NC(=O)Nc3ccc(F)cc3)cccc2C(=O)N([C@H](C)CO)C[C@H]1C was read as T cruzi growth-1 17 and KDM4C inh -1.
Screening C[C@@H]1CN([C@@H](C)CO)C(=O)c2cc(NS(=O)(=O)c3ccc(Cl)cc3)ccc2O[C@@H]1CN(C)C(=O)Nc1ccc(C(F)(F)F)cc1 returned T cruzi growth-1 36, KDM4C inh -1 and IDH1 R132H inh -3.
CN1C(=O)c2cc(NC(=O)Cc3ccccc3)ccc2OC[C@H]2O[C@H](CC(=O)NCC3CC3)CC[C@H]21 was read as T cruzi growth-1 -71 and KDM4C inh 1.
`Cc1ccc(S(=O)(=O)N(C)C[C@@H]2Oc3ncc(/C=C/c4ccccc4)cc3C(=O)N([C@H](C)CO)C[C@@H]2C)cc1` gave T cruzi growth-1 120*, KDM4C inh 2, IDH1 R132H inh -1, T cruzi growth-2 102*, T cruzi growth-3 92, 3T3 cytotox 25 and 3T3 cytotox 2 54*.
Screening COc1ccc(NC(=O)C(=O)NCc2cccnc2)cc1 returned IDH1 R132H inh 1.
For C[C@H](CO)N1C[C@H](C)[C@H](CN(C)Cc2ccc(Oc3ccccc3)cc2)Oc2cc(-c3ccncc3)ccc2S1(=O)=O the results were T cruzi growth-1 124*, KDM4C inh -1, IDH1 R132H inh 5, T cruzi growth-2 101*, T cruzi growth-3 104*, 3T3 cytotox 64* and 3T3 cytotox 2 64*.
C[C@H](CO)N1C[C@H](C)[C@H](CN(C)C)Oc2cc(C#Cc3ccccn3)ccc2S1(=O)=O was read as KDM4C inh 2 and IDH1 R132H inh 0.
